Assay results as given in the EternaBench riboswitch data.

System: MS2 coat protein
Experiment: apparent Kd, MS2 coat protein; higher = weaker binding; RNA-MaP array; FMN 200 µM where present
Method in brief: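 Each design was made on Illumina sequencing-chip clusters by stalled E. coli RNA polymerase and titrated with SNAP-549-labelled MS2 coat protein from 0.7 or 1.5 nM, doubling to 3 µM, in the absence and then the presence of constant ligand. The buffer was 100 mM Tris-HCl pH 7.5, 80 mM KCl, 4 mM MgCl2, BSA, DTT, yeast tRNA and Tween-20. The apparent Kd is the median of filtered per-cluster fits of binding curves, with green signal normalised to red-channel RNA signal and control-cluster median Fmax.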

[1] = designed as: OFF switch for flavin mononucleotide, no ligand
[2] = ligand present: flavin mononucleotide, designed as: OFF switch for flavin mononucleotide
[3] = designed as: ON switch for flavin mononucleotide, no ligand
[4] = ligand present: flavin mononucleotide, designed as: ON switch for flavin mononucleotide

Which “apparent Kd” value [1] does the source give for “CAUGAUUGGGAAGGAUAUUGACCUAGUUAGUGCCGAGAAGGUCCCUUUCACAUGAGGAUCACCCAUGUGAGACUGGUGUUCGAG” here?
Its value is 0.0265 µM.

What about the “apparent Kd” value [2] of the same sequence?
The value was 0.0504 µM.

Which results are given for “UUGUUAUAUGUAGGAUAUGCAUAUUGUUAUUAUGCAGAAGGACAUGAGGAUCACCCAUGUAUAUUAUUAUUAUAUAUUAUAUAU”?
apparent Kd [1]: 0.032 µM; apparent Kd [2]: 0.0647 µM

With “AAAAUCUAUUGAGGAUAUUCAAACACUACAUACGGAGAAGGCAAACAAUCAUGAGGACAUGAGGAUCACCCAUGUUGUGACCAU” as the sequence, how does the “apparent Kd” value [3] read?
The value was 0.0255 µM.

What about the “apparent Kd” value [4] of the same sequence?
The value was 0.0194 µM.

What does the source list for “AUAAUUUUAUAAUUCUUUUUAUUCAGAAGGCAUAACAUGAGGAUCACCCAUGUAAAUUAAUGUUAUGAGGAUAUGAUUUGGUUA”?
apparent Kd [1]: 0.0225 µM; apparent Kd [2]: 0.118 µM

How did the “apparent Kd” value [1] turn out when “AGCGGCGCAGACCACCGCAAAACCAGAAGGACAUGAGGAUCACCCAUGUAACAAAACAGGGCAAUGUAGGAUAUGGCAAACCCA” was run?
Its value is 0.0111 µM.

And the “apparent Kd” value [2]?
Its value is 0.0126 µM.

Which “apparent Kd” value [1] does the source give for “CGUUAUUCAGGAUAUGGUGUGUUAUACAUGAGGAUCACCCAUGUAGAUCCUGGUUAGGCCUCAGAAGGGAAUGUUC” here?
Its value is 0.165 µM.

And the “apparent Kd” value [2]?
Its value is 0.145 µM.

Which results are given for “CGGUGACGUGUAGGAUAUGGAGGUGGGUUUUGGCCAGAAGGACAUGAGGAUCACCCAUGUGGUAGAGGGUUGGCGGCGGCCCGU”?
apparent Kd [1]: 0.015 µM; apparent Kd [2]: 0.0147 µM

Which “apparent Kd” value [1] does the source give for “GCUGGACAAGGAUAUACAAUCGUGCUUCGGCACGUAAGGUCACAUGAGGAUCACCCAUGUAGAAGGUGUCCAGC” here?
The value was 0.0238 µM.

What about the “apparent Kd” value [2] of the same sequence?
Its value is 0.157 µM.

For “CGGUCGAUAUCAGGAUAUCGUUUAAUUACAUGAGGAUCACCCAUGUUGACAUGGAAUAUAACAUGCGAGAAGGGAUUACGAUCG”, which “apparent Kd” value [3] is on record?
The value was 0.0139 µM.

What about the “apparent Kd” value [4] of the same sequence?
Its value is 0.00985 µM.

What does the source list for “CACGGACAUGAGGAUCACCCAUGUGAGGAUAUGCUCUACGAACGUUUUCCCACGAGAAGCAGAAGGCACAUUUC”?
apparent Kd [1]: 0.0782 µM; apparent Kd [2]: 0.135 µM

Which results are given for “GUGAGGUCAGGAUAUGCAUGGCGGGACUUGCGUCGUGGCGUGGAGAAGGGACAUGAGGAUCACCCAUGUGGAGG”?
apparent Kd [1]: 0.115 µM; apparent Kd [2]: 0.095 µM

Which results are given for “CCAUGCGGAAUAGGAUAUUCAUUCAUGAGGAUAGAAGAAGGGUUACAUGAGGAUCACCCAUGUAUACACAUGAGGAUCCCUUAC”?
apparent Kd [1]: 0.162 µM; apparent Kd [2]: 0.18 µM

With “GGUGCAAUGUAGAAGGCAGAUCUGAUUCAGAUCUGAGGAUAUACAUGAGGAUCACCCAUGUUAUGCACCAGCACGAGAGUGCAA” as the sequence, how does the “apparent Kd” value [1] read?
The value was 0.00657 µM.

What about the “apparent Kd” value [2] of the same sequence?
The value was 0.0126 µM.

How did the “apparent Kd” value [1] turn out when “CUAUUAUUGAUCCAUUUUUUCAACAUGAGGAUCACCCAUGUGCAGGAUAUCGUGAUUAUUAUCAACGAGAAGGGCAAAUUCACG” was run?
Its value is 0.0457 µM.

And the “apparent Kd” value [2]?
The value was 0.149 µM.

Which “apparent Kd” value [1] does the source give for “UAUACUUACGAAGGAUAUGGUUACAUGAGGAUCACCCAUGUAUGUAUAUUGAUCUUGUAUCUUAACCAGAAGGUCGUCACUAUA” here?
Its value is 0.0263 µM.

What about the “apparent Kd” value [2] of the same sequence?
Its value is 0.0234 µM.

How did the “apparent Kd” value [1] turn out when “AGGAAGUCAGGAUAUGCUGCUCGUCACUUGCGUGAUGAGUAGCAGAAGGGACAUGAGGAUCACCCAUGUAAAGA” was run?
The value was 0.0512 µM.

And the “apparent Kd” value [2]?
Its value is 0.0651 µM.

“CUUUUGUGAGGAUAUCAGUAGUUAAAUAAUAAAAUUACUACUGAGAAGGCACAUGAGGAUCACCCAUGUUCCUC” was tested. Which “apparent Kd” value [1] did it give?
The value was 0.0364 µM.

And the “apparent Kd” value [2]?
Its value is 0.201 µM.

Which “apparent Kd” value [1] does the source give for “AAGAUGCGGAUAGGAUAUGGAAAGAAGGAAAGACCAGAAGGAUUGGUCAUAUAACAUGAGGAUCACCCAUGUAUAUGUUGUGAA” here?
Its value is 0.0178 µM.

What about the “apparent Kd” value [2] of the same sequence?
Its value is 0.0177 µM.

What does the source list for “CGUCUAUGCCAGAAGGCAUAAAACAUGAGGAUCACCCAUGUCAAAGACAUGAGGAUAUGGCAUAGACGAAAAGUGCGAAAGCAC”?
apparent Kd [3]: 0.0179 µM; apparent Kd [4]: 0.00497 µM

How did the “apparent Kd” value [1] turn out when “CUGAGGUCAGGAUAUGCAUGGCGGGACUUGCGUCGUGGCGUGGAGAAGGGACAUGAGGAUCACCCAUGUGGAGA” was run?
The value was 0.083 µM.

And the “apparent Kd” value [2]?
The value was 0.0811 µM.

“AUUACCAGAGGAUAUGCGAGGGUGUACCUCCCACAGCGAACACAUGAGGAUCACCCAUGUAGAAGGCUGAACAU” was tested. Which “apparent Kd” value [1] did it give?
The value was 0.0389 µM.

And the “apparent Kd” value [2]?
The value was 0.033 µM.

Which results are given for “CGCUGUCAUGCAGGAUAUGCAUUGGAUUGCAAUGCAGAAGGGCGAUUACAUGAGGAUCACCCAUGUGUAGACAGUGAAGAAGAG”?
apparent Kd [3]: 0.16 µM; apparent Kd [4]: 0.0126 µM

Which “apparent Kd” value [1] does the source give for “CUGCGGUAGGAGAAGGACGGCGGGUUCUUUUCAUACAUGAGGAUCACCCAUGUAGGAUAUCCUACCUCAGGCGGCCUACUACAG” here?
Its value is 0.00768 µM.

And the “apparent Kd” value [2]?
Its value is 0.0109 µM.

What does the source list for “UCAGGCUUCGAGAAGGACAUGAAUCGUAGCAUUGCUACGAUCAUAGAUACAUGAGGAUCACCCAUGUAGGAUAUCGGAGUCUGC”?
apparent Kd [1]: 0.0058 µM; apparent Kd [2]: 0.00587 µM
